Measurements from PMC8273112 (ACS Infectious Diseases, 2021).
Structures can show the parent of a compound that is named as a salt. Where two headings read alike, the source gives them in different places.

How the values were obtained:
P. falciparum = details: cited from earlier work
Leishmania donovani = details: read-out: in vitro IC50 Leishmania donovani; cited from earlier work
HepG2 cytotoxicity assay = type: cell-based, human; details: human, HepG2 cells
[1] = test system: P. falciparum strain Tm90–C2B; test: SYBR Green growth inhibition assay, P. falciparum Tm90-C2B; type: cell-based, Plasmodium falciparum; details: read-out: IC50 Tm90–C2B
Method in brief: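 Human erythrocytes (≤28 days old), 2% hematocrit, asynchronous culture at 0.2% initial parasitemia, in RPMI-1640 with HEPES, hypoxanthine, glucose, glutamine and Albumax II. 2-fold serial dilution starting at 20 μM, quadruplicate. Incubated 72 h at 37 °C under 5% O2/5% CO2/90% N2. SYBR Green I dye-detergent added for at least 1 h in the dark; fluorescence read at 497/520 nm, normalized to untreated wells, plotted against log concentration.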

Plasmodium yoelii [2] = test: Modified 4-day Peters test, murine malaria; type: in vivo, Plasmodium yoelii in mice; details: for P. yoelii ED50 / P. yoelii ED90: oral gavage days 1–4, parasitemia day 5, mice; for P. yoelii NRD (nonrecrudescence dose, cure dose): oral gavage up to 25 mg/kg/day, no parasites at day 30
[3] = test system: Plasmodium falciparum strain D6; test: SYBR Green growth inhibition assay, P. falciparum D6; type: cell-based; details: read-out: IC50 D6
[4] = test system: Plasmodium falciparum strain Dd2; test: SYBR Green growth inhibition assay, P. falciparum Dd2; type: cell-based; details: read-out: IC50 Dd2
[5] = test system: P. falciparum A6 (SB1-A6); test: SYBR Green growth inhibition assay, P. falciparum A6; type: cell-based, Plasmodium falciparum; details: 72 h, read-out: IC50 A6
Method in brief: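 Asynchronous parasites grown in human erythrocytes in RPMI-1640 with HEPES, hypoxanthine and Albumax II under 5% O2/5% CO2/90% N2 at 37 °C. Test compound in 2-fold serial dilution from 20 μM, run in quadruplicate, at 2% hematocrit and 0.2% starting parasitemia for 72 h. SYBR Green I lysis dye added for ≥1 h in the dark. Fluorescence read at 497/520 nm, normalized to untreated wells and plotted against log concentration.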

HepG2 cells = test: HepG2 cytotoxicity assay; type: cell-based, human; details: read-out: IC50 cytotoxicity, 24 h drug, 24 h recovery
Plasmodium yoelii [6] = details: at any dose level; no reference given; cited from earlier work
[7] = cited from earlier work
[8] = Murine microsomal stability; type: in vitro ADME
Toxoplasma gondii = details: cited from earlier work
Babesia microti = details: oral; cited from earlier work
P. berghei = details: cited from earlier work
[9] = Plasmodium falciparum, TM90, 72 h
[10] = Plasmodium falciparum, D6, 72 h
[11] = Plasmodium falciparum, DD2, 72 h
[12] = multidrug-resistant clinical isolate also resistant to atovaquone, 72 h
[13] = P. falciparum pan-sensitive strain D6, 72 h, average of two to four determinations
[14] = multidrug-resistant P. falciparum strain Dd2, 72 h
[15] = in-house derived mutant line resistant to respiratory antagonists

SMILES	IC50 at 24 h (HepG2 cytotoxicity assay) [nM]	IC50 [1, 9] [nM]	IC50 [3, 10] [nM]	IC50 [4, 11] [nM]	IC50 ([5]; Plasmodium falciparum) [nM]	IC50 (HepG2 cells) [nM]	IC50 [1, 12] [nM]	IC50 [3, 13] [nM]	IC50 [4, 14] [nM]	IC50 [5, 15] [nM]	also measured
Cl.Cl.Cl.N=C(N)c1cccc(/C=N/N=C(\N)N/N=C/c2cccc(C(=N)N)c2)c1 [CGP 40215A]											IC50 value against P. falciparum in vitro (P. falciparum): low micromolar; IC50 (Leishmania donovani): 18000 nM
Cl.N#Cc1ccc(C=NNC(=N)NN=Cc2ccc(C#N)cc2)cc1 [Compound 22, 2,2′-Bis[(4-cyanophenyl)methylene]carbonimidic Dihydrazide Hydrochloride]	> 200000	312	58	166	76						P. yoelii ED50 (Plasmodium yoelii [2]): 2.7 mg/kg/day; P. yoelii ED90 (Plasmodium yoelii [2]): 7.7 mg/kg/day; P. yoelii NRD (nonrecrudescence dose, cure dose) (Plasmodium yoelii [2]): >25 mg/kg/day
N=C(NN=Cc1ccc([N+](=O)[O-])cc1)NN=Cc1ccc([N+](=O)[O-])cc1 [Compound 27, 2,2′-Bis[(4-nitrophenyl)methylene]carbonimidic Dihydrazide Hydrochloride]	> 200000	247	96	198	85						
N=C(NN=Cc1ccc(C(=O)O)cc1)NN=Cc1ccc(C(=O)O)cc1 [Compound 29, 2,2′-Bis[(phenyl-4-carbonate)methylene]carbonimidic Dihydrazide Hydrochloride]						> 200000	> 5000	> 5000	> 5000	> 5000	
N=C(NN=Cc1ccc(S(N)(=O)=O)cc1)NN=Cc1ccc(S(N)(=O)=O)cc1 [Compound 31, 2,2′-Bis[(4-sulphonamidophenyl)methylene]carbonimidic Dihydrazide Hydrochloride]						> 200000	> 5000	> 5000	> 5000	> 5000	
N=C(NN=Cc1cccc(-n2cnnn2)c1)NN=Cc1cccc(-n2cnnn2)c1 [Compound 34, 2,2′-Bis[(3-tetrazole-1-phenyl)methylene]carbonimidic Dihydrazide Hydrochloride]						107000	> 5000	1640	> 5000	4790	
N=C(NN=Cc1ccc(-n2cnnn2)cc1)NN=Cc1ccc(-n2cnnn2)cc1 [Compound 35, 2,2′-Bis[(4-tetrazole-1-phenyl)methylene]carbonimidic Dihydrazide Hydrochloride]						> 200000	> 5000	838	> 5000	> 5000	
N=C(NN=Cc1ccc2c(c1)OC(F)(F)O2)NN=Cc1ccc2c(c1)OC(F)(F)O2 [Compound 36, 2,2′-Bis{[4-(2,2-difluoro-2,3-dioxazolo)]phenyl}methylene]carbonimidic Dihydrazide Hydrochloride]						> 200000	905	250	800	235	
O=C1C(O)=C([C@H]2CC[C@H](c3ccc(Cl)cc3)CC2)C(=O)c2ccccc21 [atovaquone, reference compound]	72000	> 5000	< 1	< 1	> 5000						
CCN(CC)CCCC(C)Nc1ccnc2cc(Cl)ccc12 (centres unmarked) [chloroquine, reference compound]	181000	297		70	16						cure in P. yoelii model (Plasmodium yoelii [6]): not curative
Cl.N=C(NN=Cc1ccc(Cl)cc1)NN=Cc1ccc(Cl)cc1 [robenidine, 1,3-Bis(p-chlorobenzylideneamino)guanidine hydrochloride, reference compound]	30000	1320	324	814	410						absorption [7]: poorly absorbed; P. yoelii ED50 (Plasmodium yoelii [2]): 1.6 mg/kg/day; P. yoelii ED90 (Plasmodium yoelii [2]): 4.9 mg/kg/day; P. yoelii NRD (nonrecrudescence dose, cure dose) (Plasmodium yoelii [2]): >25 mg/kg/day; murine microsomal stability, t1/2 ([8]; 1 μM, 0.5 mg/mL protein, 37 °C, 1 h, NADPH): 2.6442 h; CLint scaled at 1 μM ([8]; mouse, pooled murine liver microsomes, pH 7.4): 34.4 mL/min/kg; half-life at 1 μM ([8]; mouse, pooled murine liver microsomes, pH 7.4, murine microsomal stability, t1/2, 1 μM, 0.5 mg/mL protein, 37 °C, 1 h, NADPH): > 2.5 h; in vitro IC50 Toxoplasma gondii (Toxoplasma gondii): 0.03 µg/mL; murine in vivo nonrecrudescence dose Babesia microti (Babesia microti): 100 mg/kg/day; activity in vivo against P. berghei (P. berghei): moderate activity
